Bioassay records deposited in PubChem BioAssay by several laboratories.
Only some compounds are listed: those with a hit (about 5.6% of all), similar ones and a draw of the others.
aDG glyco up: alpha-DG glycosylation activation; AID 624168; Pro5-aDG cells, alpha-DG glycosylation AlphaScreen (IIH6); 0% Pro5, 100% B10-LARGE cell signal; 0.22% of 360,000 active; activation, % at 10 µM;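 active means activation of at least 8% versus controls, or a plate z-score of at least 8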;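 further: Pro5 are CHO cells carrying HIG-tagged alpha-DG that lacks glycosylation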
CHOP inh: inhibitors of CHOP induction in ER stress response | CHO-K1 CHOP-promoter luciferase, tunicamycin-induced, 15-18 h | inhibition, % at 10 µM | 3.8% of 220,000 active | AID 2732;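 active means compounds that reduced the stress-induced luciferase reporter signal by more than about 70% of percent inhibition, limit read from the data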;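 further: 0% = tunicamycin plus vehicle and 100% = wells without tunicamycin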
CHOP UPR activ: activators of apoptotic arm of unfolded protein response (CHOP). CHO-CHOP luciferase reporter, UPR activation, luminescence; percent of tunicamycin response over DMSO baseline. activation, % at 10 µM. 0.34% of 330,000 active. AID 449763;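 active means at 10 µM dose, activation of 40% or more, normalized to positive control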;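 further: 100% = tunicamycin at 10 µg/mL and 0% = DMSO alone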
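Dosing – one dose, 10 µM in 0.5% DMSO · System – CHO-CHOP cells, stable luciferase reporter of PERK-eIF2a-CHOP signalling · Input – 500 cells/well · Control set – tunicamycin 10 µg/mL final as positive, DMSO-only wells as negative · Timing – 6 h compound treatment, 37 °C · Measure – % activation vs tunicamycin · Technique – luminescence read with Steady-Glo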
NR3A LBD binder: modulates the human NR3A ligand-binding domain; NR3A LBD differential scanning fluorimetry, Tm shift; 0% = protein alone, 100% = glycine-bound protein; Tm shift relative to glycine control, % at 25 µM; 2.5% of 340,000 active;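 active means melting temperature shift of at least 10% of the positive control shift, at one fixed dose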
UPR XBP1 act: adaptive UPR (XBP1) activation; CHO-XBP1 luciferase reporter, IRE1-XBP1 UPR activation, luminescence; percent of tunicamycin response, DMSO as zero; activation, % at 20 µM; 0.33% of 330,000 active; AID 463104;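 active means versus positive control, 20 µM dose yields 30% or more activation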;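 further: 100% = tunicamycin at 10 µg/mL and 0% = DMSO only wells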
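Material: CHO cell line with stable XBP1 luciferase reporter; schedule: 16-18 h cell attachment at 37 °C, then 6 h compound exposure; signal: glow luminescence from Steady-Glo reagent; medium: serum-containing F12 medium, 10% FBS; benchmarks: tunicamycin 10 µg/mL and vehicle-only wells; read-out: percent activation relative to tunicamycin reference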
MPTP inh: inhibitors of mitochondrial permeability transition pore | AID 602449 | 1.4% of 360,000 active | inhibition, % at 10 µM | isolated mouse mitochondria, Ca2+ swelling absorbance, 30 min;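 active means inhibition of 50% or more, scaled per plate between neutral and stimulator controls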;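 further: 0% = DMSO wells given calcium and 100% = 1 mM EGTA wells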
MPTP counter: Rhodamine 123 counter-screen of mitochondrial pore hits; AID 624504; shares compounds with MPTP inh; inhibition, % at 10 µM; isolated mitochondria, membrane potential, Rhodamine 123 fluorescence; 78% of 5,000 active; in the data active means inhibition above about 22%;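 further: 0% = DMSO vehicle and 100% = positive control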
MPTP swell DR: MPTP inhibition, dose response swelling confirmation; IC50, µM; isolated mitochondria swelling, absorbance; 58% of 780 active; shares compounds with MPTP inh; AID 651561; in the data active means IC50 below about 20 µM
MPTP counter DR: active in counter-screen for permeability transition pore inhibitors. isolated mitochondria counterscreen, fluorescence read-out. IC50, µM. AID 651564. 49% of 780 active. shares compounds with MPTP inh; in the data active means IC50 below about 80 µM
Numbers without * were called inactive; . = no result shown.

SMILES	aDG glyco up	CHOP inh	CHOP UPR activ	NR3A LBD binder	UPR XBP1 act	MPTP inh	MPTP counter	others
FC(F)Oc1ccc(NC(=S)NCc2ccccc2)cc1	0.4	4.8	-0.7	3.8	-1.0	79.0*	81.0*
O=C(C[C@@H]1C/C=C\CC[C@H](Cc2ccc(F)cc2)C(=O)OC[C@@H](Cc2ccccc2)NC1=O)NCCO	-0.3	.	1.3	-3.3	-2.5	0.5	.
CC(C)NC(=O)C1CCN(C(=O)c2cc3sccc3n2Cc2ccc(F)cc2)CC1	2.7	50.6	15.1	-3.3	-3.4	2.7	.
COc1cc(C(=O)NCC(=O)NNC(=O)C2COc3ccccc3O2)cc(OC)c1OC (stereo unspecified)	-0.1	.	1.4	-1.8	-0.4	-0.5	.
CCOC(=O)C1(C(=O)OCC)CC1c1ccccc1 (stereo unspecified)	0.5	24.4	-0.2	-1.6	1.5	6.2	.
CC(C)(C)c1ccccc1OCCCCCNCCO	2.2	-10.2	-0.9	1.7	1.1	90.0*	-14.7	MPTP swell DR=7.88*;MPTP counter DR=>80
CCOC(=O)c1ccc(NC(=O)Nc2ccc3c(c2)OCCO3)cc1	0.1	-2.1	0.2	14.2*	3.4	74.4*	78.1*
FC(F)(F)c1ccc(Cl)c(N/N=C/c2ccc(N3CCOCC3)s2)c1	-0.3	8.0	-0.8	5.2	-3.0	2.3	.
CCN1C=C(C(C)=O)C(=O)CC1	-0.2	.	.	0.2	.	-0.7	.
Cc1ccc(Nc2ncnc3ccccc23)cc1	0.1	3.4	3.5	-0.7	-4.2	0.5	.
Cn1cccc1C(=O)NNC(=O)COc1ccccc1Cl	-0.3	.	2.0	0.3	0.2	0.0	.
COc1ccc(CNCCCC(=O)Nc2c(Cl)ccc(C)c2Cl)cc1OC	0.1	.	-1.0	-0.4	-0.5	2.7	.
COc1cc(C2SCCS2)cc(Br)c1Oc1ncccc1[N+](=O)[O-]	0.0	33.0	-0.1	1.2	-2.8	58.3*	32.6*
CC1CCc2nc3ccc(S(=O)(=O)N4CCC(C(=O)NC(C)c5ccccc5)CC4)cc3c(C(=O)O)c2C1 (stereo unspecified)	-0.2	.	1.3	-1.4	-5.3	0.7	.
Cc1ccc(NC(=O)c2cc(C(=O)c3cc(Cl)ccc3O)cn(-c3ccc(C)cc3)c2=O)cc1	-0.4	68.1	1.8	12.0*	-1.4	91.9*	85.3*
Cc1ccc(S(=O)(=O)N(C)CC(=O)OCC(=O)NC(=O)NC(C)C)cc1	-0.2	8.3	-0.5	0.0	0.7	1.3	.
CC1(C)CC(=O)C2=C(C1)NC1=C(C(=O)c3ccccc31)C2c1ccc(Cl)cc1 (stereo unspecified)	0.4	9.7	21.4	-2.3	3.2	98.5*	51.9*
COc1ccc(Nc2nnc(Cc3ccc(Cl)cc3)c(=O)[nH]2)c(OC)c1	-0.2	-4.9	0.0	-1.7	-1.7	4.9	.
Cc1ccc(C(=O)N2CCN(S(=O)(=O)c3ccc(C)c([N+](=O)[O-])c3)C2)cc1	0.0	11.0	0.2	2.0	0.0	-1.5	.
CS(=O)(=O)N1CCN(CC(=O)NC2CCCCC2)CC1	-0.8	-7.4	-1.2	-2.4	-1.6	-0.3	.
O=C(Nc1ccc(F)cc1)C1C2CCC3C(CCC21)C3(Cl)Cl (stereo unspecified)	0.0	30.9	4.3	-8.6	-2.5	61.7*	73.6*
CC1(C(=O)NS(=O)(=O)c2cccc(F)c2)CCN1C(=O)c1cccc(F)c1 (stereo unspecified)	-0.2	.	.	.	.	1.5	.
COc1ccc(C(=O)CSc2nnc(Cn3cnc4ccccc43)o2)cc1	4.1	.	6.0	0.2	-2.1	84.0*	65.9*
Cc1cc(Br)ccc1NC(=O)CN(C)C(=O)C1CCN(C(=O)c2ccc(Cl)cc2)CC1	0.2	.	.	-2.4	.	-0.2	.
COc1ccc2sc(N(CCCN(C)C)C(=O)c3ccc(S(=O)(=O)N4CCc5ccccc5C4)cc3)nc2c1	-0.1	.	29.0	0.8	-6.2	86.3*	-19.4
SMILES	aDG glyco up	CHOP inh	CHOP UPR activ	NR3A LBD binder	UPR XBP1 act	MPTP inh	MPTP counter	others
Oc1cc(Cl)cc(Cl)c1Cl	0.0	.	1.0	1.6	0.5	52.5*	80.1*
CCCc1cc(=O)oc2cc(OCC(=O)NCCCN3CCOCC3)ccc12	0.0	.	0.1	0.4	-3.1	0.0	.
NS(=O)(=O)c1ccc(N/N=C/c2ccc(C(=O)O)cc2)c([N+](=O)[O-])c1	0.0	25.3	-1.8	0.5	-3.2	0.0	.
Fc1ccc(Nc2c3c(nc4ccccc24)CCC3)cc1	2.5	12.0	0.8	0.2	0.1	70.2*	83.6*
CCOc1ccc(NC(=O)CSc2nc3ccsc3c(=O)n2Cc2ccc(C(=O)O)cc2)cc1	-0.1	.	.	.	.	-1.0	.
N#C/C(=N\Nc1cccc(Cl)c1)C(=O)c1ccccc1	0.1	-2.9	0.8	2.9	2.5	95.6*	80.5*
CCOC(=O)c1sc(NC(=S)NC(=O)C2CCCC2)cc1C	0.4	64.4	0.9	-0.7	-0.1	-3.4	.
N#C/C(=N\Nc1ccccc1Cl)C(=O)c1ccccc1	-0.2	-4.5	-0.8	2.5	-0.5	91.0*	101.7*
CC(C)NC(=O)C1(C)CSCC(=O)N1C1CC1 (stereo unspecified)	-0.2	.	.	.	.	1.4	.
N#CNC(=Nc1cccc(F)c1)SCc1cccc(F)c1	0.5	27.8	-2.7	-4.9	0.9	84.0*	73.8*
N=c1c2c(-c3ccccc3)c(-c3ccccc3)n(Cc3ccco3)c2ncn1CCO	1.0	-19.3	0.2	-2.1	1.8	80.7*	-2.9
Cc1ccc(S(=O)(=O)Nc2ccc3cc([N+](=O)[O-])ccc3c2[N+](=O)[O-])cc1	-0.1	.	.	2.7	.	87.9*	79.0*
COc1ccc(C(=O)Nc2cccc(NC(=O)c3cccs3)c2)cc1OC	0.0	.	0.9	6.4	-3.0	0.1	.
COc1cccc(OCCNC(=O)CSc2ccc(C(F)(F)F)cc2[N+](=O)[O-])c1	0.2	84.7*	-0.9	-3.7	-1.5	76.2*	45.7*
Fc1ccc(CNC(=S)Nc2cccc(C(F)(F)F)c2)cc1	-0.1	23.6	-0.7	7.0	-4.2	100.5*	85.1*
Cc1cc(OCC(=O)N2CCc3ccccc3C2)c(C)cc1Br	0.0	.	1.2	-1.2	-1.8	-0.1	.
Cc1nc(C)c(C(=O)NNS(=O)(=O)c2ccc3ccccc3c2)s1	1.5	41.6	-4.2	-1.1	-4.5	88.9*	62.3*
COc1ccc(C(=O)/C=C/c2ccccc2F)c(OC(=O)c2ccc([N+](=O)[O-])cc2)c1	-0.1	-23.0	1.2	0.2	-0.9	0.0	.
Cc1cc(N=NC(=O)c2ccccc2O)c2ccccc2c1O	-0.1	4.2	5.0	1.0	5.1	73.7*	90.7*
CC(=O)c1c(C)[nH]c(C(=O)Nc2ccc(C)c(S(=O)(=O)Nc3ccc(C)cc3C)c2)c1C	0.3	-16.6	-0.1	1.3	-1.5	91.8*	71.5*
Nc1nc2ccc(Cl)cc2cc1C(=O)NCCc1c[nH]c2ccccc12	1.6	.	.	.	.	84.0*	91.0*
